Compound activity from PubChem.
Hits are enriched below; roughly 4.3% of the tested compounds scored in any of these assays.
FLuc act counter – affects firefly luciferase, flagging false hits in luciferase stimulation screens | P08659 | ATPlite luciferase biochemical, luminescence, 10 min; 0 = ATP-free wells, 1 = DMSO control | activation factor at 10 µM | 200,000 tested, under 10 active | AID 1027;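 active = luciferase activation factor, scaled between plate controls, of at least 2 with compound at 10 µM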
Target sequence (P08659 whole entry, looked up): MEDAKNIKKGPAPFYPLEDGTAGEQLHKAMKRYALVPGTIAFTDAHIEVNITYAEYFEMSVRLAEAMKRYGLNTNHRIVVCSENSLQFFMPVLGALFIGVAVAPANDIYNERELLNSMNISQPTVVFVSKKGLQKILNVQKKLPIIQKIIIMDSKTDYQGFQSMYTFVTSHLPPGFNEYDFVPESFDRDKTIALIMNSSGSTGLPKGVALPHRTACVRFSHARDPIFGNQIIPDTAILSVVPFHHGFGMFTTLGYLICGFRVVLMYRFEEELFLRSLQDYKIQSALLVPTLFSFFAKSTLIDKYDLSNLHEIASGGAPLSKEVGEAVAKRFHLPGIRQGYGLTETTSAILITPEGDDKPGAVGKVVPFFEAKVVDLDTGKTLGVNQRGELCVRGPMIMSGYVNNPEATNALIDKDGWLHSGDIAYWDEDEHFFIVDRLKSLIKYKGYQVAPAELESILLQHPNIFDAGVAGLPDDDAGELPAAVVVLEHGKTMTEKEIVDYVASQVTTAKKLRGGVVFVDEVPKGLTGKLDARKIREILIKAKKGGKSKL
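Assay system – cell-free luciferase reagent · Medium – PBS-based ATP solution · Dosing – test compounds dosed from 2 mM stocks in 100% DMSO · Timing – 10 min, room temperature · Technique – light output (luminescence) · Measure – luminescence gain marking luciferase activators · Controls – No-ATP low control, compound-free enzyme-plus-ATP high control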
SDO1 yeast rescue – compounds rescuing growth of sdo1-depleted yeast, bone marrow failure model; AID 817; S. cerevisiae sdo1-depleted JHY4D growth rescue, OD600 30 h; active compounds read high; pdr5 snq2 efflux-pump mutant strain; z-score at 10 µM; 0.21% of 140,000 active;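 active = z-score above 3 at both the 24 hr and the 30 hr optical density reads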;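 also: z-score against mean and SD of all compound wells on the same plate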
NF-kB neuron act – raises NF-kB expression in human neuronal cells. NF-kB reporter expression; active compounds read high. fold change at 12.5 µM. 1.6% of 190,000 active. AID 1239; in the data active = fold change above about 3.3
APP 5'UTR act – activates APP 5'UTR luciferase reporter | SH-SY5Y APP 5'UTR luciferase reporter, luminescence; zero percent = DMSO vehicle wells | activation, % at 2 µM | 1% of 190,000 active;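 active = activation above a set limit, based on mean plus 3 SD of controls, cut at about 140% in these data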
STAT1 act – activators of IFN-gamma induced STAT1 signaling; 2.6% of 200,000 active; AID 932; NIH 3T3 STAT1-luciferase reporter, luminescence; 100% = IFN-gamma alone, no compound; activation (% of control), % at 5.5 µM;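 active = activation above the screen-wide mean activation plus 3 SD, cut at about 130% in these data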;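 also: raw ratio to IFN-gamma control signal so 100% means no change and 0% no light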
FLuc inh counter – inhibits firefly luciferase, flagging false hits in luciferase inhibition screens. P08659. AID 1006. 1.5% of 200,000 active. ATPLite firefly luciferase biochemical luminescence, 10 min. inhibition, % at 10 µM;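 active = inhibition above about 50% when tested at 10 µM, limit read from the data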
An asterisk follows results filed as active; x = no result given.

SMILES	FLuc act counter	SDO1 yeast rescue	NF-kB neuron act	APP 5'UTR act	STAT1 act	FLuc inh counter
COC(=O)c1ccc(CSc2nc(N)cc(N)n2)cc1	0.8	-0.57	1.4	19	105	22
Cc1ccc(C(=O)Nc2cc3c(cc2Cl)OCCCO3)cc1	0.7	-0.01	4.1*	118	155*	29
Cc1ccc(O)c(NC(=S)NC(=O)/C=C/c2ccco2)c1	1	x	1.2	45	99	-2
CC(=O)n1c2c(c3ccccc31)OC(N)=C(C#N)C2c1ccc(C(C)C)cc1 (stereo unspecified)	1.1	-1.3	0.61	48	129*	-5
Clc1ccc(-c2nnc(N3CCCC3)nn2)cc1	0.8	-0.75	4.6*	44	137*	23
CC(C)(C)OC(=O)NNC(=O)c1cccs1	1.1	x	1.1	5	98	-6
Cc1ccccc1Nc1nc(N)nc(COC(=O)c2cccn2C)n1	1	-0.43	2.9	77	141*	2
O=C(/C=C/c1ccc(Br)cc1)c1ccco1	0.8	-1.8	1.6	-4	104	18
O=C(N/N=C/c1ccccn1)c1cc(-c2ccc3ccccc3c2)n[nH]1	0.9	-1.7	0.74	5	148*	6
Cc1ccc(-c2nnc(-c3ccc4c(c3)OCO4)o2)cc1	0.5	x	1.1	130	130*	52*
COc1ccccc1NC(=O)C(=O)N(c1cccnc1)C(C(=O)NC(C)(C)C)c1ccccc1F (stereo unspecified)	1	x	1.1	12	98	-2
CCOC(=O)c1ccccc1NC(=S)N1CCN(C2CCCCC2)CC1	1	x	1.1	1	98	-4
CCN(CC)CCNc1ncnc2c1sc1nc(N3CCCC3)c3c(c12)CC(C)(C)OC3	1	x	x	8	95	-2
Cc1ccc(NC(=O)Nc2ncccc2C)cc1	0.7	-0.46	2.5	56	149*	26
NC(=O)c1ccccc1NC(=O)/C=C/c1ccc(Cl)cc1	0.2	-1.5	3	160*	144*	80*
Cc1cc(C(=O)N/N=C/c2ccco2)c2ccccc2n1	1.1	1.1	0.93	8	88	-6
Nc1[nH]c(N=NC(=O)c2ccc(F)cc2)c2ccccc12	0.4	-0.01	1.3	59	107	55*
O=C1NC(=O)/C(=C/c2ccc(O)cc2)S1	0.7	x	1.9	17	130*	27
C=CCOc1c(Br)cc(CNc2ccc(NC(=O)C(C)C)c(OC)c2)cc1OCC	1	0.11	1.2	-17	94	-3
CS(=O)(=O)N1CCN(C(=O)Cc2ccccc2Cl)CC1	1.1	x	1.3	-4	98	-8
CCCCNS(=O)(=O)c1ccc2nc(SCC(=O)Nc3cccc(F)c3)[nH]c2c1	1.1	2.6	0.87	-25	103	-6
O=C1/C(=C\c2cccnc2)Sc2ccccc21	0.4	-0.07	0.95	14	91	60*
Brc1cccc(-c2nc(-c3ccncc3)no2)c1	0.8	-1.6	1.8	37	118	15
Cc1cccc(-n2ncc3c(N4CCCC4)ncnc32)c1	0.1	0.46	4.8*	138*	108	87*
COC(=O)c1ccc(COc2ccc(C=O)cc2OC)o1	0.9	x	1.4	-2	102	6
SMILES	FLuc act counter	SDO1 yeast rescue	NF-kB neuron act	APP 5'UTR act	STAT1 act	FLuc inh counter
O=C(Nc1ccc2c3c(cccc13)CC2)c1ccco1	0.8	0.22	1.6	11	111	16
c1ccc2c(c1)nnn2-c1ncnc2sccc12	0.8	x	2.1	16	134*	15
O=C(CSc1nnc(NC(=O)c2ccco2)s1)Nc1ccc(F)cc1	0.8	x	1.1	-27	101	16
COc1cc(N=CC2=C(O)c3ccccc3C2=O)cc(OC)c1	1	-0.63	1.3	25	148*	-2
O=C(N/N=C\c1ccc2c(c1)OCO2)c1ccco1	0.2	1.1	2.4	97	147*	75*
CCOc1cnc(-c2ccc(Cl)cc2)o1	0.9	-0.05	1.2	14	140*	11
COc1ccc2oc(=Nc3cc(F)ccc3F)c(C(N)=O)cc2c1	1	x	1.1	-13	131*	-4
C=CCn1c(SCC(=O)Nc2ccccc2-c2ccccc2)nc2cc(C(=O)O)ccc2c1=O	1.1	x	1.1	9	105	-7
COCCn1c(C)cc(C(=O)COC(=O)c2cc3c(s2)CCC3)c1C	1.1	-0.52	1	17	136*	-6
Cc1cccc(C(=O)NC(=S)N2CCc3ccccc3C2)c1	1	-0.78	1.1	4	96	-3
CCC(=O)c1cc2c(cc1NC(=O)c1ccccc1)OCCO2	1	-0.48	1.1	x	108	-1
COc1ccccc1N/C=C/c1onc(C)c1[N+](=O)[O-]	0.4	x	1.5	142*	29	59*
CCOC(=O)N1CCN(C(=O)CSc2nnc(-c3ccc(C)c(C)c3)o2)CC1	0.9	-0.06	0.94	-3	96	8
O=[N+]([O-])c1ccc(/C=N/N/C(=N/c2ccccn2)c2ccccn2)cc1	0.8	0.29	1.7	26	135*	23
CCOC(=O)c1c(OCC)[nH]c2c1cc(O)c1ccccc12	1.1	-0.35	0.86	-17	106	-7
O=C(Nc1ccc(Cl)cn1)c1cc2ccccc2o1	0.4	-0.11	9.2*	205*	125	64*
O=C(Nc1ccc(-c2cn3ccccc3n2)cc1)c1ccco1	0.1	-0.53	2.4	122	144*	86*
Cc1cc(SCC(=O)Nc2cccc(S(=O)(=O)N3CCOCC3)c2)nc2ccccc12	1	x	1.2	-12	94	0
Cc1cc2c3c(c1C)C1(C(=O)N3C(C)(C)CC2C)C(C#N)=C(N)OC2=C1C(=O)CC(C)(C)C2 (stereo unspecified)	1	0.53	1.1	3	103	0
CCOC(=O)c1c(-c2ccccc2)nc2cc(C)ccn12	0.9	-1.7	2	57	133*	9
Fc1ccc(/C=N/NC(=S)Nc2cccnc2)cc1F	1	x	1.2	3	101	2
O=C(Nc1ccc(Cl)cn1)c1ccc([N+](=O)[O-])o1	1.1	x	5.9*	-47	102	-5
CC(=O)c1ccc(NC(=O)Nc2ccc3c(c2)nc(C)n3C)cc1	0.9	x	1.9	41	128	8
Clc1ccccc1OCc1nnc(-c2ccccc2Br)o1	1	-2.1	3.1	95	137*	3
ClCc1nnc(-c2cc3c(s2)CCCC3)o1	0.9	x	1.5	-20	97	14
C=C1/C(=C\C=C2/CCC[C@]3(C)[C@@H]([C@H](C)CCCC(C)(C)O)CC[C@@H]23)C[C@@H](O)C[C@@H]1O	1	x	x	x	x	-4
CC1CC1c1ccc(/C=C(\C#N)C(=O)Nc2ccc(Cl)cc2)o1 (stereo unspecified)	0.9	-0.62	1.1	116	141*	5
CC(=O)Nc1ccc2nc(-c3ccc(Br)o3)[nH]c2c1	0.7	0.9	1.5	72	133*	34
Cc1cc(NC(=O)c2cc(-c3cccs3)on2)no1	0.9	-0.75	1.9	10	110	11
